# Experimental data published in ChEMBL document CHEMBL1143782, “Alpha-aminothiazole-gamma-aminobutanoic amides as potent, small molecule CCR2 receptor antagonists” (Bioorg Med Chem Lett, 2007).
# Key:
# [1] = target: T1, C-C chemokine receptor type 2 (Homo sapiens, UniProt P41597); test: Displacement of [125I]MCP-1 from human CCR2 expressed in monocytes 1 uM; assay type: cell-based
# Target sequence in this assay (P41597 whole entry, looked up): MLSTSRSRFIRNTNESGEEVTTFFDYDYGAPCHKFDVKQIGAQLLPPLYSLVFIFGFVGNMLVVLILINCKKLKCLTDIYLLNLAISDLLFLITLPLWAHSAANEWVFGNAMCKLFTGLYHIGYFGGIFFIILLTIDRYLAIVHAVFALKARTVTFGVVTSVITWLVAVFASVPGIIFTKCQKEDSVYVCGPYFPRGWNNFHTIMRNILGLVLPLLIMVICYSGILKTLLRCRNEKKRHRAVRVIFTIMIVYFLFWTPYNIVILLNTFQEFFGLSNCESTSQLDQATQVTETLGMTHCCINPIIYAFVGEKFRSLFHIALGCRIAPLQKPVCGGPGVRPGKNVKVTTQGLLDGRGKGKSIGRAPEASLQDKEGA
# [2] = target: T1, C-C chemokine receptor type 2; test: Displacement of [125I]MCP1 from human CCR2 expressed in monocytes; assay type: cell-based
# Procedure, shortened: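 Human CCR2 binding was read as inhibition of 125I-MCP-1 binding to monocyte cells stably transfected with CCR2. The assay was run in the presence of 0.5% BSA, using membranes of these cells.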
# Target sequence in this assay (P41597 whole entry): as the sequence (P41597 whole entry, looked up) above
# [3] = target: C-C chemokine receptor type 2 (Mus musculus, UniProt P51683); test: Displacement of [125I]MCP1 from mouse CCR2 expressed in monocytes; assay type: cell-based
# [4] = target: C-X-C chemokine receptor type 4 (Homo sapiens) (UniProt P61073); test: Inhibition of CXCR4 at 1uM
# [5] = Cmax in Sprague-Dawley rat; assay type: ADME, organism-based; conditions: in vivo
# [6] = target: Substance-P receptor (Homo sapiens) (UniProt P25103); test: Inhibition of NK1 receptor at 1uM
# [7] = target: C-C chemokine receptor type 5 (Homo sapiens) (UniProt P51681); test: Inhibition of CCR5 at 1uM
# [8] = Cmax in Beagle dog; assay type: ADME, organism-based, Canis lupus familiaris; conditions: in vivo
# [9] = Tmax in Beagle dog; assay type: ADME, organism-based, Canis lupus familiaris; conditions: in vivo
# [10] = Clearance in Beagle dog; assay type: ADME, organism-based, Canis lupus familiaris; conditions: in vivo
# [11] = Half life in Beagle dog; assay type: ADME, organism-based, Canis lupus familiaris; conditions: in vivo
# [12] = Bioavailability in Sprague-Dawley rat; assay type: ADME, organism-based; conditions: in vivo
# [13] = Bioavailability in Beagle dog; assay type: ADME, organism-based, Canis lupus familiaris; conditions: in vivo
# [14] = Volume of distribution in Sprague-Dawley rat; assay type: ADME, organism-based; conditions: in vivo, read-out: Vdss
# [15] = target: T2, C-C chemokine receptor type 3 (Homo sapiens) (UniProt P51677); test: Inhibition of CCR3 at 1uM
# T2 sequence (whole entry): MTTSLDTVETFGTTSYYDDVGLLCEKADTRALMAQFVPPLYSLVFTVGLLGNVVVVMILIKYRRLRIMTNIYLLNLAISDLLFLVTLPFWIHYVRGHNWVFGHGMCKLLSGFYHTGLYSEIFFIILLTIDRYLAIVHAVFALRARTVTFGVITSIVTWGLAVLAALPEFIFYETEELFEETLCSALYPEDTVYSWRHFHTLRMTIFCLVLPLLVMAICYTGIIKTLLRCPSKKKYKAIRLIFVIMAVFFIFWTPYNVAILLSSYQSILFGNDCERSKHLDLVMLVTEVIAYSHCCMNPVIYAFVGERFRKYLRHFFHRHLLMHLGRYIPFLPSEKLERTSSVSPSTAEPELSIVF
# [16] = Half life in Sprague-Dawley rat; assay type: ADME, organism-based; conditions: in vivo
# [17] = target: T3, C-C chemokine receptor type 4 (Homo sapiens) (UniProt P51679); test: Inhibition of CCR4 at 1uM
# T3 sequence (whole entry): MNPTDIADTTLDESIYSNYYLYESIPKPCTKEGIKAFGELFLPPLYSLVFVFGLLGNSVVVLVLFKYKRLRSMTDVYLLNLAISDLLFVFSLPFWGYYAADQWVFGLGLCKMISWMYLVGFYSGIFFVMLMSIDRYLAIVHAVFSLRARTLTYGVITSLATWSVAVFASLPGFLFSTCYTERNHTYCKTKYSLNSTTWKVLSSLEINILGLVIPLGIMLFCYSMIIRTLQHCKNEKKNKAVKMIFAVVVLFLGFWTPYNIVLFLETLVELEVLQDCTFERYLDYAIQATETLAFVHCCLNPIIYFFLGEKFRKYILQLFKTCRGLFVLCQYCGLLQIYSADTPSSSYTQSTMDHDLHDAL
# [18] = Tmax in Sprague-Dawley rat; assay type: ADME, organism-based; conditions: in vivo
# [19] = Volume of distribution in Beagle dog; assay type: ADME, organism-based, Canis lupus familiaris; conditions: in vivo, read-out: Vdss
# [20] = Clearance in Sprague-Dawley rat; assay type: ADME, organism-based; conditions: in vivo
# [21] = target: T4, C-C chemokine receptor type 1 (Homo sapiens) (UniProt P32246); test: Inhibition of CCR1 at 1uM
# T4 sequence (whole entry): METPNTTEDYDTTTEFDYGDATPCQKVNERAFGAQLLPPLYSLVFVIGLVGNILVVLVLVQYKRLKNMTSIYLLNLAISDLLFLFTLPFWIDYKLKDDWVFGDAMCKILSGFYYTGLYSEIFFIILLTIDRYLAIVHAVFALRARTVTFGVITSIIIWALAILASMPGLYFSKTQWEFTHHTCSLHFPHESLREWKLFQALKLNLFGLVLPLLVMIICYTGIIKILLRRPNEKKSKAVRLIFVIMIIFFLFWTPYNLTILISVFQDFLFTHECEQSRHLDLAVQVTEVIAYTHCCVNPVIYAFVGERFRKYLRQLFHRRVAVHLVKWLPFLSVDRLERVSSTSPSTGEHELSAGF
# Chain of C-C chemokine receptor type 2 (Mus musculus, UniProt P51683) (P51683 whole entry): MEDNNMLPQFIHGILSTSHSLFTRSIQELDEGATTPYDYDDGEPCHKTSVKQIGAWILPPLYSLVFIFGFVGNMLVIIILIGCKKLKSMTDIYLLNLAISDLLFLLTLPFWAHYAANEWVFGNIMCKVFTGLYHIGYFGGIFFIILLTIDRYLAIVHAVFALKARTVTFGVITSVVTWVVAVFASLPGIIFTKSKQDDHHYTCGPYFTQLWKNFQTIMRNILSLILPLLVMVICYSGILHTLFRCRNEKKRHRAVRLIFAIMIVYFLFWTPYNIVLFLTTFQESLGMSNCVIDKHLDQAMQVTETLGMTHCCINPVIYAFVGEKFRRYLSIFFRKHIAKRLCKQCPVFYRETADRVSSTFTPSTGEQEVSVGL
# Chain of C-X-C chemokine receptor type 4 (Homo sapiens) (P61073 whole entry): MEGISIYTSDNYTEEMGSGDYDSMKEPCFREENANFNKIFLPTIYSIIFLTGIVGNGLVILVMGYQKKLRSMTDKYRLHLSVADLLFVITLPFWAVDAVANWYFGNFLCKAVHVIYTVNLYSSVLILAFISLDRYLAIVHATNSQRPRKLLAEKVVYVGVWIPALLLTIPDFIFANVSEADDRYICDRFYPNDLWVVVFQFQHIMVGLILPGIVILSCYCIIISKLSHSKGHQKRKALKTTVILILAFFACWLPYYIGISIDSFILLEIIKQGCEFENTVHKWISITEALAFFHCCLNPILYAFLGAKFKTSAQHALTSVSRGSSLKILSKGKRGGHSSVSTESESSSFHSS
# Chain of C-C chemokine receptor type 5 (Homo sapiens) (P51681 whole entry, looked up): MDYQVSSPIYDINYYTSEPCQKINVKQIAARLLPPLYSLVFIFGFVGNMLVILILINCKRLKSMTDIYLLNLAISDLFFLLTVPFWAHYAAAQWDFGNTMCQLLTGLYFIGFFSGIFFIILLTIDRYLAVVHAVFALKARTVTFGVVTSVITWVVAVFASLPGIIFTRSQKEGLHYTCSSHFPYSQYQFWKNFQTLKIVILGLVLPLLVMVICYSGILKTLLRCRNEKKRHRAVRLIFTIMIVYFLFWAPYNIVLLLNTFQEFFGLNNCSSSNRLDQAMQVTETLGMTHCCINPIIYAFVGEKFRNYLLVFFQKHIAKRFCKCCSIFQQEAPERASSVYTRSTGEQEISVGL
# Chain of Substance-P receptor (Homo sapiens) (P25103 whole entry): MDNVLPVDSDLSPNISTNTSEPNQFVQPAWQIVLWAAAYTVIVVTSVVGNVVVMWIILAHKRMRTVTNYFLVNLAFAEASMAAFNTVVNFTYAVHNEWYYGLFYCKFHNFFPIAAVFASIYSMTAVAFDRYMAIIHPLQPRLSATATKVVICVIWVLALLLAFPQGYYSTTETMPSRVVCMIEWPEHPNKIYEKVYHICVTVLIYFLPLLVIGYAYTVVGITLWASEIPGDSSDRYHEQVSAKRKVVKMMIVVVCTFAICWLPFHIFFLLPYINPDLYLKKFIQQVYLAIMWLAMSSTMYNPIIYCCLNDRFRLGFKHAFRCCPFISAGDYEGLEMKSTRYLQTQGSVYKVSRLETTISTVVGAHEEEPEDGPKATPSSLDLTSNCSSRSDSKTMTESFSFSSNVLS
IC50 [2] [µM],Compound,other results
,Nc1nc(C(CCN2CCCCC2)C(=O)NCc2cc(C(F)(F)F)cc(C(F)(F)F)c2)cs1 (stereo not drawn),inhibition [1]: 75%
0.003,CNC(=O)Nc1nc(C(CCN2CCC(c3ccccc3)CC2)C(=O)NCc2cc(C(F)(F)F)cc(C(F)(F)F)c2)cs1 (stereo not drawn),
0.016,O=C(Nc1nc(C(CCN2CCC(c3ccccc3)CC2)C(=O)NCc2cc(C(F)(F)F)cc(C(F)(F)F)c2)cs1)c1ccccc1 (stereo not drawn),
0.0065,CC(=O)Nc1nc([C@@H](CCN2CCC3(C=Cc4ccccc43)CC2)C(=O)NCc2cc(C(F)(F)F)cc(C(F)(F)F)c2)cs1,
0.0013,C[C@H]1CN(CCC(C(=O)NCc2cc(C(F)(F)F)cc(C(F)(F)F)c2)c2csc(N)n2)CCC12C=Cc1ccccc12 (stereo partly drawn),
0.0023,CN(C)C(=O)Nc1nc(C(CCN2CCC(c3ccccc3)CC2)C(=O)NCc2cc(C(F)(F)F)cc(C(F)(F)F)c2)cs1 (stereo not drawn),
0.0017,CC(=O)Nc1nc(C(CCN2CCC3(C=Cc4ccccc43)CC2)C(=O)NCc2cc(C(F)(F)F)cc(C(F)(F)F)c2)cs1 (stereo not drawn),
0.003,CC(=O)Nc1nc(C(CCN2CCC(n3cnc4ccccc43)CC2)C(=O)NCc2cc(C(F)(F)F)cc(C(F)(F)F)c2)cs1 (stereo not drawn),
0.004,O=CNc1nc(C(CCN2CCC(c3ccccc3)CC2)C(=O)NCc2cc(C(F)(F)F)cc(C(F)(F)F)c2)cs1 (stereo not drawn),
0.0091,Nc1nc(C(CCN2CCC(c3ccc(F)cc3)CC2)C(=O)NCc2cc(C(F)(F)F)cc(C(F)(F)F)c2)cs1 (stereo not drawn),
0.017,C[C@H]1CN(CCC(C(=O)NCc2cc(C(F)(F)F)cc(C(F)(F)F)c2)c2csc(NC(=O)c3ccccc3)n2)CC[C@]12C=Cc1ccccc12 (stereo partly drawn),IC50 [3]: 0.952 µM
0.014,C[C@H]1CN(CCC(C(=O)NCc2cc(C(F)(F)F)cc(C(F)(F)F)c2)c2csc(NC(=O)c3cccnc3)n2)CC[C@]12C=Cc1ccccc12 (stereo partly drawn),IC50 [3]: 0.186 µM
0.018,CC(C)(C)C(=O)Nc1nc(C(CCN2CCC(c3ccccc3)CC2)C(=O)NCc2cc(C(F)(F)F)cc(C(F)(F)F)c2)cs1 (stereo not drawn),
0.074,CC(C(=O)Nc1nc(C(CCN2CC[C@]3(C=Cc4ccccc43)[C@@H](C)C2)C(=O)NCc2cc(C(F)(F)F)cc(C(F)(F)F)c2)cs1)c1ccccc1 (stereo partly drawn),IC50 [3]: 0.517 µM
0.0073,Nc1nc(C(CCN2CCC3(C=Cc4ccccc43)CC2)C(=O)NCc2cc(C(F)(F)F)cc(C(F)(F)F)c2)cs1 (stereo not drawn),
0.013,CC(=O)Nc1nc(C(CCN2CCCCC2)C(=O)NCc2cc(C(F)(F)F)cc(C(F)(F)F)c2)cs1 (stereo not drawn),
0.0286,Nc1nc(C(CCN2CCC(n3cnc4ccccc43)CC2)C(=O)NCc2cc(C(F)(F)F)cc(C(F)(F)F)c2)cs1 (stereo not drawn),
0.0052,CC(=O)Nc1nc(C(CCN2CCC(c3ccccc3)CC2)C(=O)NCc2cc(C(F)(F)F)cc(C(F)(F)F)c2)cs1 (stereo not drawn),inhibition [4]: 27%; Cmax [5]: 0.064 µM; inhibition [6]: 56%; inhibition [7]: 44%; Cmax [8]: 0.018 µM; Tmax [9]: 0.5 h; clearance [10]: 1.3 L/h/kg; half-life [11]: 2.28 h; bioavailability [12]: 17%; bioavailability [13]: 1.6%; Vd [14]: 5.3 L/kg; inhibition [15]: 7%; half-life [16]: 1.4 h; inhibition [17]: 86%; Tmax [18]: 2.2 h; Vd [19]: 4 L/kg; clearance [20]: 3.15 L/h/kg; inhibition [21]: 66%
0.0014,CC(=O)Nc1nc([C@H](CCN2CCC3(C=Cc4ccccc43)CC2)C(=O)NCc2cc(C(F)(F)F)cc(C(F)(F)F)c2)cs1,
0.042,CC(=O)Nc1nc([C@@H](CCN2CCC(c3ccccc3)CC2)C(=O)NCc2cc(C(F)(F)F)cc(C(F)(F)F)c2)cs1,
0.019,C[C@H]1CN(CCC(C(=O)NCc2cc(C(F)(F)F)cc(C(F)(F)F)c2)c2csc(NC(=O)Cc3ccccc3)n2)CC[C@]12C=Cc1ccccc12 (stereo partly drawn),IC50 [3]: 0.165 µM
0.013,C[C@H]1CN(CCC(C(=O)NCc2cc(C(F)(F)F)cc(C(F)(F)F)c2)c2csc(NC(=O)Cc3ccccn3)n2)CC[C@]12C=Cc1ccccc12 (stereo partly drawn),IC50 [3]: 0.079 µM
,COC(=O)Nc1nc([C@@H](CCN2CCC(c3ccccc3)CC2)C(=O)NCc2cc(C(F)(F)F)cc(C(F)(F)F)c2)cs1,inhibition [1]: 85%
0.0008,CNC(=O)Nc1nc([C@H](CCN2CCC3(C=Cc4ccccc43)CC2)C(=O)NCc2cc(C(F)(F)F)cc(C(F)(F)F)c2)cs1,

IC50 [2] [µM],Compound,other results
0.0145,CC(=O)Nc1nc(C(CCN2CCN(c3ccccc3C)CC2)C(=O)NCc2cc(C(F)(F)F)cc(C(F)(F)F)c2)cs1 (stereo not drawn),
0.0327,CC(=O)Nc1nc(C(CCN2CCN(c3ccc(F)cc3)CC2)C(=O)NCc2cc(C(F)(F)F)cc(C(F)(F)F)c2)cs1 (stereo not drawn),
0.0035,COC(=O)Nc1nc([C@H](CCN2CCC(c3ccccc3)CC2)C(=O)NCc2cc(C(F)(F)F)cc(C(F)(F)F)c2)cs1,
0.0133,Nc1nc([C@H](CCN2CCC(c3ccccc3)CC2)C(=O)NCc2cc(C(F)(F)F)cc(C(F)(F)F)c2)cs1,
0.023,C[C@H]1CN(CCC(C(=O)NCc2cc(C(F)(F)F)cc(C(F)(F)F)c2)c2csc(NC(=O)Cc3cccs3)n2)CC[C@]12C=Cc1ccccc12 (stereo partly drawn),IC50 [3]: 0.081 µM
0.0074,CC(C)C(=O)Nc1nc(C(CCN2CCC(c3ccccc3)CC2)C(=O)NCc2cc(C(F)(F)F)cc(C(F)(F)F)c2)cs1 (stereo not drawn),
0.0058,CNC(=O)Nc1nc([C@@H](CCN2CCC3(C=Cc4ccccc43)CC2)C(=O)NCc2cc(C(F)(F)F)cc(C(F)(F)F)c2)cs1,
0.0018,CC(=O)Nc1nc([C@H](CCN2CCC(c3ccccc3)CC2)C(=O)NCc2cc(C(F)(F)F)cc(C(F)(F)F)c2)cs1,
0.0133,CC(C)(C)OC(=O)Nc1nc([C@@H](CCN2CCC(c3ccccc3)CC2)C(=O)NCc2cc(C(F)(F)F)cc(C(F)(F)F)c2)cs1,
0.03,CNC(=O)Nc1nc([C@@H](CCN2CCC(c3ccccc3)CC2)C(=O)NCc2cc(C(F)(F)F)cc(C(F)(F)F)c2)cs1,
0.02,Nc1nc(C(CCN2CCC(c3ccccc3)CC2)C(=O)NCc2cc(C(F)(F)F)cc(C(F)(F)F)c2)cs1 (stereo not drawn),
0.0018,CC(=O)Nc1nc(C(CCN2CCC(c3ccc(F)cc3)CC2)C(=O)NCc2cc(C(F)(F)F)cc(C(F)(F)F)c2)cs1 (stereo not drawn),
0.036,CS(=O)(=O)Nc1nc(C(CCN2CCC(c3ccccc3)CC2)C(=O)NCc2cc(C(F)(F)F)cc(C(F)(F)F)c2)cs1 (stereo not drawn),
,Nc1nc(C(CCN2CCN(c3ccc(F)cc3)CC2)C(=O)NCc2cc(C(F)(F)F)cc(C(F)(F)F)c2)cs1 (stereo not drawn),inhibition [1]: 70%
0.0039,O=C(Nc1nc(C(CCN2CCC(c3ccccc3)CC2)C(=O)NCc2cc(C(F)(F)F)cc(C(F)(F)F)c2)cs1)C1CC1 (stereo not drawn),
0.0143,CC(C)(C)OC(=O)Nc1nc([C@H](CCN2CCC(c3ccccc3)CC2)C(=O)NCc2cc(C(F)(F)F)cc(C(F)(F)F)c2)cs1,
0.229,O=C(NCc1cc(C(F)(F)F)cc(C(F)(F)F)c1)[C@H](CCN1CCC(c2ccccc2)CC1)c1cscn1,
0.036,C[C@H]1CN(CCC(C(=O)NCc2cc(C(F)(F)F)cc(C(F)(F)F)c2)c2csc(NC(=O)C3Cc4ccccc43)n2)CC[C@]12C=Cc1ccccc12 (stereo partly drawn),IC50 [3]: 0.111 µM
0.00043,CNC(=O)Nc1nc([C@H](CCN2CCC(c3ccccc3)CC2)C(=O)NCc2cc(C(F)(F)F)cc(C(F)(F)F)c2)cs1,
0.0013,N=C(N)Nc1nc(C(CCN2CCC(c3ccccc3)CC2)C(=O)NCc2cc(C(F)(F)F)cc(C(F)(F)F)c2)cs1 (stereo not drawn),
0.0026,COC(=O)Nc1nc(C(CCN2CCC(c3ccccc3)CC2)C(=O)NCc2cc(C(F)(F)F)cc(C(F)(F)F)c2)cs1 (stereo not drawn),
0.183,Cc1ccccc1N1CCN(CCC(C(=O)NCc2cc(C(F)(F)F)cc(C(F)(F)F)c2)c2csc(N)n2)CC1 (stereo not drawn),
0.0035,CCC(=O)Nc1nc(C(CCN2CCC(c3ccccc3)CC2)C(=O)NCc2cc(C(F)(F)F)cc(C(F)(F)F)c2)cs1 (stereo not drawn),

Compound,IC50 [2] [µM],other results
CC(=O)Nc1nc(C(CCN2CCC3(C=Cc4ccccc43)[C@@H](C)C2)C(=O)NCc2cc(C(F)(F)F)cc(C(F)(F)F)c2)cs1 (stereo partly drawn),0.003,
